These results are taken from ChEMBL document CHEMBL1123658, “1-(2-pyridinyl)piperazine derivatives with antianaphylactic, antibronchospastic, and mast cell stabilizing activities” (J Med Chem, 1987).

Some results are limits rather than exact numbers.

The term inhibition in vivo denotes the share of the control response that was lost under treatment. Read a high inhibition in vivo as a strong effect. For orientation: LD50 means the dose expected to kill half of the subjects tested.

The subject of data set [1] is Rattus norvegicus. Nature of the data set: Rat PCA Test(50% inhibition of spot areas)in the female albino rats after oral administration in 10% aqueous acacia gum; Value ranges from (60-123). It is filed as functional. The note with it: read-out: ID50 (the source's name). In outline: (§1)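 Female rats (200-250 g) were passively sensitized by ventral intradermal anti-egg-albumin antiserum. This was raised in rats by intramuscular 1% egg albumin plus ip H. pertussis vaccine, with serum taken at 12 days. After 24 h, groups of 10 were dosed orally with compound or vehicle (10 mL/kg). At 60 min, iv challenge used 0.3% egg albumin with 1% Evans blue. Blued areas were measured after 30 min.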

Data set [2] concerns Rattus norvegicus. Nature of the data set: Rat PCA Test(50% inhibition of spot areas)in the female albino rats after oral administration in 10% aqueous acacia gum;Value ranges from (2-34). It counts as functional. As to conditions: read-out: ID50 (the source's name); call rule not given here. In short, it runs like this:
as §1

For data set [3], the system named is Rattus norvegicus. Briefly: Inhibition of mast cell degranulation was assessed in female albino rats at a dose of 45 umol/kg iv administration. It is filed as functional.
Data set [4] in a line: In vivo toxic effect was determined in mouse after intraperitoneal administration with 10% aqueous acacia gum; value ranges from 0.67-1.21. It counts as toxicity, organism-based. As to conditions: ip. In outline:
(§2)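 Female albino mice (20-30 g), 10 animals per dose, dosed intraperitoneally with compound in solution or suspension; compounds tested as salts unless noted. Mortality was recorded over 7 days.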

A short description of data set [5]: In vivo toxic effect was determined in mouse after intraperitoneal administration with 10% aqueous acacia gum; value ranges from 0.29-0.60. It counts as toxicity, organism-based. As to conditions: ip. In outline: as §2
Data set [6] relates to Rattus norvegicus. Briefly: Rat PCA Test(50% inhibition of spot areas)in the female albino rats after (ip) administration in 10% aqueous acacia gum; value ranges from 25-150. It is filed as functional. As to conditions: read-out: ID50 (the source's name). In outline: (§3)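 Female albino rats (200–250 g) received intradermal ventral injections of rat anti-egg-albumin antiserum; donors were raised with egg albumin im plus H. pertussis ip, and serum was taken at 12 days. 24 h later, compound was given ip in 10% acacia gum (10 mL/kg), 10 rats/group. Challenge 30 min later was iv 0.3% egg albumin plus 1% Evans blue. Blued areas were measured 30 min after challenge.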

The nature of data set [7]: In vivo toxic effect was determined in mouse after oral administration with 10% aqueous acacia gum; value ranges from 0.86-1.66. It counts as toxicity, organism-based. In short, it runs like this: (§4)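 Female albino mice, 20-30 g. Compound given orally as solution or suspension in 10% aqueous acacia gum, 10 animals per dose. Deaths recorded over 7 days.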
The test system of data set [8] is Rattus norvegicus. Briefly: Rat PCA Test(50% inhibition of spot areas)in the female albino rats after ip administration in 10% aqueous acacia gum. It is filed as functional. The note with it: read-out: ID50 (the source's name). In outline: (§5)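 Antiserum came from female rats given 1% egg albumin in 0.9% NaCl intramuscularly plus Haemophilus pertussis vaccine (2 × 10^10 organisms) intraperitoneally, and was collected 12 days later. Recipient rats (200-250 g) got it intradermally at a ventral site. After 24 h, groups of 10 received vehicle or compound ip. At 30 min they were challenged iv with 0.3% egg albumin plus 1% Evans blue. Blued skin areas were measured 30 min later.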

A further data set concerns Cavia porcellus. Briefly: Antibronchospatic activity determined by histamine stimulated bronchospasm inhibition in guinea pigs after(i.v.) administration. It counts as functional, Bronchiole. In short, it runs like this: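 Guinea pigs, Konzett–Rössler preparation. Bronchospasm was induced with histamine. Compound was given iv (1 mL/kg) 1 min before the agonist, dissolved in saline or saline with slight excess HCl or CH3SO3H (pH 3.5–4). Three doses were tested in duplicate, chosen to give 20–90% inhibition. ID75 was read graphically from log dose–response curves.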

Data set [9] is described as follows: In vivo toxic effect was determined in mouse after intraperitoneal administration with 10% aqueous acacia gum; value ranges from 0.63-1.05. As to conditions: ip. It is filed as toxicity, organism-based. In short, it runs like this: as §2
In data set [10] the test system is Rattus norvegicus. Briefly: Rat PCA Test(50% inhibition of spot areas)in the female albino rats after (ip) administration in 10% aqueous acacia gum. It is filed as functional. The note with it: read-out: ID50 (the source's name). In short, it runs like this: as §3
The nature of data set [11]: In vivo toxic effect was determined in mouse after oral administration with 10% aqueous acacia gum; value ranges from 3.02-4.51. It is filed as toxicity, organism-based. In outline:
as §4

A short description of data set [12]: In vivo toxic effect was determined in mouse after intraperitoneal administration with 10% aqueous acacia gum; value ranges from 1.41-3.07. It is filed as toxicity, organism-based. The note with it: ip. In outline:
as §2

The test system of data set [13] is Rattus norvegicus. Briefly: Rat PCA Test(50% inhibition of spot areas)in the female albino rats after oral administration in 10% aqueous acacia gum. The note with it: read-out: ID50 (the source's name). It is filed as functional. In short, it runs like this: as §1
For the next data set, the system named is Mus musculus. Nature of the data set: In vivo toxic effect was determined in mouse after intraperitoneal administration with 10% aqueous acacia gum; NA means poorly absorbed. It counts as toxicity, organism-based. As to conditions: ip. In short, it runs like this:
as §2

In data set [14] the test system is Rattus norvegicus. Briefly: Rat PCA Test(50% inhibition of spot areas)in the female albino rats after (ip) administration in 10% aqueous acacia gum; value ranges from 20-94. The note with it: read-out: ID50 (the source's name). It counts as functional. In short, it runs like this:
as §3

Data set [15] is described as follows: In vivo toxicity in mouse after oral administration with 10% aqueous acacia gum. It counts as organism-based. In short, it runs like this: as §4
The subject of data set [16] is Rattus norvegicus. Nature of the data set: Inhibition of mast cell degranulation was assessed in female albino rats at a dose of 43 umol/kg iv. It is filed as functional.
Data set [17] relates to Rattus norvegicus. Nature of the data set: Rat PCA Test(50% inhibition of spot areas)in the female albino rats after (ip) administration in 10% aqueous acacia gum; value ranges from 96-124. As to conditions: read-out: ID50 (the source's name). It counts as functional. In short, it runs like this: as §5
Data set [18] is described as follows: In vivo toxic effect was determined in mouse after intraperitoneal administration with 10% aqueous acacia gum; value ranges from 0.72-1.13. As to conditions: ip. It counts as toxicity, organism-based. In outline: as §2
The test system of data set [19] is Rattus norvegicus. Nature of the data set: Rat PCA Test(50% inhibition of spot areas)in the female albino rats after (ip) administration in 10% aqueous acacia gum;Value ranges from (81-186). It is filed as functional. As to conditions: read-out: ID50 (the source's name). In outline:
as §5

On to `Cc1cccc(C)c1NC(=O)CCN1CCN(c2ccccn2)CC1`, for which the ED50 with Rattus norvegicus [1] was 86 µmol/kg; with Rattus norvegicus [2], 8 µmol/kg. The same compound gave an inhibition in vivo at 45 µmol/kg in the data set on Rattus norvegicus [3] of 27%. For the same compound, the LD50 in data set [4] stood at 810 µmol/kg.

With `CC1CN(c2ccccn2)CCN1CCC(=O)Nc1ccc([N+](=O)[O-])cc1.Cl.Cl` (stereo unspecified), the LD50 in data set [5] was 420 µmol/kg; in [7] it was 1200 µmol/kg. The ED50 in the data set on Rattus norvegicus [6] amounted to 61 µmol/kg.

Regarding `Cc1c(C)c(C(=O)NCCN2CCN(c3ccccn3)CC2)c(C)c(C)c1N`, the ED50 in the data set with Rattus norvegicus [8] is greater than 236 µmol/kg. In the data set with Cavia porcellus, this compound showed an ID75 of 8.39 µM/kg. In [9], the LD50 amounted to 710 µmol/kg.

For the compound `Cl.Cl.O=C(CCN1CCN(c2ccccn2)CC1)Nc1ccccc1[N+](=O)[O-]`, in the data set with Rattus norvegicus [10], the ED50 was greater than 230 µmol/kg. Also, the LD50 is 3700 µmol/kg in [11] and 2080 µmol/kg in data set [12]. Further, the ID75 in the data set with Cavia porcellus amounted to 0.58 µM/kg.

Consider `Br.CC(=O)c1ccc(NC(=O)CCN2CCN(c3ccc(Br)cn3)CC2)cc1`, for which the figures for the ED50 in the data set on Rattus norvegicus [13] and with Rattus norvegicus [14] were greater than 230 µmol/kg and 43 µmol/kg, respectively. Besides, the LD50 entry was “Not Active” with Mus musculus and greater than 7000 µmol/kg in [15].

With `CNC(=O)Nc1ccc(NC(=O)CCN2CCN(c3ccccn3)CC2)cc1.Cl.Cl`, the ED50 in the data set on Rattus norvegicus [13] was greater than 220 µmol/kg; in the data set on Rattus norvegicus [17] it was 109 µmol/kg. For the same compound, the inhibition in vivo at 43 µmol/kg in the data set with Rattus norvegicus [16] amounted to 0%. In the data set with Cavia porcellus, this compound displayed an ID75 of 0.29 µM/kg. For the same compound, in [15], the LD50 is greater than 6500 µmol/kg.

Consider `Cc1cccc(C)c1NC(=O)CN1CCN(c2ccccn2)CC1`, for which the LD50 in data set [18] stood at 900 µmol/kg. The compound further displayed an ID75 with Cavia porcellus greater than 24 µM/kg. For the same compound, the ED50 in the data set with Rattus norvegicus [19] was 123 µmol/kg.
